From ChEMBL document CHEMBL1144645, “The discovery of highly selective erbB2 (Her2) inhibitors for the treatment of cancer” (Bioorg Med Chem Lett, 2007)

What was measured:
[1] = biological target: T1, Receptor tyrosine-protein kinase erbB-2 (Homo sapiens, UniProt P04626); test: Inhibition of erbB2 in NH3T3 cells; type: cell-based
Outline: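 NIH3T3 cells expressing a chimera of EGFR extracellular and erbB2 intracellular domains are plated, exposed to inhibitor for 2 h, then stimulated with human recombinant EGF for 15 min. Receptor phosphotyrosine read with HRP-PY-54 antibody and TMB, A450. IC50 is the mean of at least two experiments.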

[2] = biological target: T1, Receptor tyrosine-protein kinase erbB-2; test: Inhibition of erbB2 expressed in Sf9 cells
Outline: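 GST-tagged erbB2 intracellular domain (residues 675–1255) made in baculovirus/Sf9 and purified; ~15 ng enzyme phosphorylates poly(Glu,Tyr) with 1 mM ATP plus inhibitor over 6 min. Phosphotyrosine detected by HRP-PY-54 antibody and TMB, A450. IC50 is the mean of at least two experiments.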

[3] = biological target: Epidermal growth factor receptor and ErbB2 (HER1 and HER2) (Homo sapiens) (UniProt P04626+P00533); test: Selectivity for erbB2 over EGFR; type: protein assay
Outline: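 Cell selectivity: IC50 ratio between two NIH3T3 lines run under identical conditions, one carrying human EGFR and one carrying the EGFR-extracellular/erbB2-intracellular chimera. Each line takes 2 h inhibitor, then 15 min human recombinant EGF. Phosphotyrosine measured with HRP-PY-54 and TMB at 450 nm.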

[4] = Bioavailability in rat at 5 mg/kg, po; type: ADME, organism-based; conditions: in vivo
Outline: (§1)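 Single 2 mg/kg IV dose (HCl salt) to define clearance, volume of distribution and half-life; oral arm given 5 mg/kg in 0.5% methylcellulose to derive bioavailability (F).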

[5] = Clearance in rat at 2 mg/kg, iv; type: ADME, organism-based; parameters: dose 2 mg/kg, route intravenous; conditions: in vivo; outline: as §1
[6] = Volume of distribution in rat at 2 mg/kg, iv; type: ADME, organism-based; parameters: dose 2 mg/kg, route intravenous; conditions: in vivo, read-out: Vdss; outline: as §1
[7] = Half life in rat at 2 mg/kg, iv after 1 hr; type: ADME, organism-based; parameters: dose 2 mg/kg, route intravenous; conditions: in vivo; outline: as §1

T1 sequence (P04626 whole entry, the tested form may be a part): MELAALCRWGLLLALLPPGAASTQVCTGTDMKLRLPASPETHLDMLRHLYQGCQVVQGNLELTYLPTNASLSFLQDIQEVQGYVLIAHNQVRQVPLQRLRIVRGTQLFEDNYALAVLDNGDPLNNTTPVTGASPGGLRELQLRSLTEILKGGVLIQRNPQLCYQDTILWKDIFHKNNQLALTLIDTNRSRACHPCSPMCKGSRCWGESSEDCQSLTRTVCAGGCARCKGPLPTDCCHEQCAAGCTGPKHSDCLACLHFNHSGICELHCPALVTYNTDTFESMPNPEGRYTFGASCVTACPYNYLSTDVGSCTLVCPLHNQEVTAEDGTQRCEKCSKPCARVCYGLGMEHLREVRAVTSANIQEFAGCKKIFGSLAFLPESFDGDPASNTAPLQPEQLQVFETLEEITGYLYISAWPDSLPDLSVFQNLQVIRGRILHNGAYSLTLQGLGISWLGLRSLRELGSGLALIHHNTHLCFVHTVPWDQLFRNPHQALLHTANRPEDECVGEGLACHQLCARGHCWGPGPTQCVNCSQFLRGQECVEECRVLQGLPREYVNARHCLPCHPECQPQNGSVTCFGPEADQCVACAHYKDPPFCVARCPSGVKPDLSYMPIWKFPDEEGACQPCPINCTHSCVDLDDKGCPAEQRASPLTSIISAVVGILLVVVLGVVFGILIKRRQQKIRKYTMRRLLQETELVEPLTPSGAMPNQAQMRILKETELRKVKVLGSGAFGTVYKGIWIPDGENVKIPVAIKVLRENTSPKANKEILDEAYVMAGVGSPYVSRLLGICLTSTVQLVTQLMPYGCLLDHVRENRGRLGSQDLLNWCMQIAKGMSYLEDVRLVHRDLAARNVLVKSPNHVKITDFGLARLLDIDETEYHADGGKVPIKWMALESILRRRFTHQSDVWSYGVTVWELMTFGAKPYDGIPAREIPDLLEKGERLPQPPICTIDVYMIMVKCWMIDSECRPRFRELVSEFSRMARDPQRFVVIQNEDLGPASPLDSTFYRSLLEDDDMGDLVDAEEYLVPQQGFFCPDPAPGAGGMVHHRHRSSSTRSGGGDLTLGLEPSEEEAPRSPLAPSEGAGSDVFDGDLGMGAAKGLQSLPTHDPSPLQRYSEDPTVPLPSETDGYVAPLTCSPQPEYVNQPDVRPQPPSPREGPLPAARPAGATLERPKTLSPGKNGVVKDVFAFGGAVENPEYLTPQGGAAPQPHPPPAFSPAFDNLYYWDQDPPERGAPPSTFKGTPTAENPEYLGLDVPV

Row | IC50 [1] | IC50 [2] | Selectivity ratio [3] | bioavailability [4] | clearance [5] | Vd [6] | half-life [7] | Structure (SMILES)
1 | 34 nM | 75 nM | > 290 | – | – | – | – | Cc1cc(Nc2ncnc3ccc(OCCCN4CCOCC4)cc23)ccc1OC1CCN(C(=O)CC(C)(C)C)CC1
2 | – | > 10000 nM | – | – | – | – | – | COCC(=O)NCC#Cc1ccc2ncnc(Nc3ccc(OC4CCNCC4)c(C)c3)c2c1
3 | 310 nM | 77 nM | 1 | – | – | – | – | COc1cc2ncnc(Nc3ccc(Oc4ccc(C(=O)NCC(C)(C)C)cc4)c(C)c3)c2cc1OC
4 | 2900 nM | 550 nM | – | – | – | – | – | COCC(=O)NCC#Cc1ccc2ncnc(Nc3ccc(OC4CCN(C(=O)C5CCCO5)CC4)c(C)c3)c2c1 (stereo unspecified)
5 | 110 nM | 130 nM | 91 | – | – | – | – | COCC(=O)NCC#Cc1ccc2ncnc(Nc3ccc(Oc4cccc(C(=O)NCC(C)(C)C)c4)c(C)c3)c2c1
6 | 180 nM | 25 nM | 25 | – | – | – | – | CNc1cc2c(Nc3ccc(OC4CCN(C(=O)Nc5c(F)cccc5F)CC4)c(C)c3)ncnc2cn1
7 | 76 nM | 100 nM | > 130 | – | – | – | – | COc1cc2ncnc(Nc3ccc(OC4CCN(C(=O)CC(C)(C)C)CC4)c(C)c3)c2cc1OC
8 | 530 nM | 260 nM | 11 | – | – | – | – | COCCOc1cc2ncnc(Nc3ccc(OC4CCN(C(=O)CC(C)(C)C)CC4)c(C)c3)c2cc1OCCOC
9 | – | > 10000 nM | – | – | – | – | – | COCC(=O)NCC#Cc1ccc2ncnc(Nc3ccc(Oc4cccc(C(=O)N(C)C)c4)c(C)c3)c2c1
10 | < 10 nM | 51 nM | > 230 | – | – | – | – | Cc1cc(Nc2ncnc3cnc(N(C)C)cc23)ccc1OC1CCN(C(=O)CC(C)(C)C)CC1
11 | < 10 nM | 36 nM | > 100 | – | – | – | – | Cc1cc(Nc2ncnc3cnc(N4CCCC4)cc23)ccc1Oc1ccc(C(=O)NCC(C)(C)C)cc1
12 | 29 nM | 44 nM | > 350 | – | – | – | – | COCCOc1ccc2ncnc(Nc3ccc(OC4CCN(C(=O)C5CCCC5)CC4)c(C)c3)c2c1
13 | – | > 10000 nM | – | – | – | – | – | COCC(=O)NCC#Cc1ccc2ncnc(Nc3ccc(Oc4ccc(C(=O)NC(C)(C)C)cc4)c(C)c3)c2c1
14 | 840 nM | 230 nM | 6.5 | – | – | – | – | COCCOc1cc2ncnc(Nc3ccc(OC4CCN(C(=O)Nc5c(F)cccc5F)CC4)c(C)c3)c2cc1OCCOC
15 | 16 nM | 7 nM | 210 | – | – | – | – | Cc1cc(Nc2ncnc3cnc(N4CCOCC4)cc23)ccc1OC1CCN(C(=O)Nc2c(F)cccc2F)CC1
16 | 15 nM | 130 nM | > 660 | – | – | – | – | Cc1cc(Nc2ncnc3cnc(N4CCN(C)CC4)cc23)ccc1Oc1ccc(C(=O)NCC(C)(C)C)cc1
17 | 13 nM | 30 nM | 230 | – | – | – | – | CNc1cc2c(Nc3ccc(Oc4ccc(C(=O)NCC(C)(C)C)cc4)c(C)c3)ncnc2cn1
18 | 20 nM | 21 nM | 68 | – | – | – | – | Cc1cc(Nc2ncnc3cnc(N(C)C)cc23)ccc1OC1CCN(C(=O)Nc2c(F)cccc2F)CC1
19 | – | > 10000 nM | – | – | – | – | – | COCC(=O)NCC#Cc1ccc2ncnc(Nc3ccc(OC4CCN(C)CC4)c(C)c3)c2c1
20 | 33 nM | 18 nM | > 300 | 54% | 2.5 mL/min/kg | 0.2 L/kg | 1 h | Cc1cc(Nc2ncnc3cnc(N4CCOCC4)cc23)ccc1OC1CCN(C(=O)C2CCCC2)CC1
21 | – | > 10000 nM | – | – | – | – | – | COCC(=O)NCC#Cc1ccc2ncnc(Nc3ccc(OC4CCN(C(=O)COC)CC4)c(C)c3)c2c1
22 | 51 nM | 150 nM | > 200 | – | – | – | – | COCC(=O)NCC#Cc1ccc2ncnc(Nc3ccc(OC4CCN(C(=O)C5CCC5)CC4)c(C)c3)c2c1

Row | IC50 [1] | IC50 [2] | Selectivity ratio [3] | bioavailability [4] | clearance [5] | Vd [6] | half-life [7] | Structure (SMILES)
23 | < 10 nM | 23 nM | > 1000 | – | – | – | – | Cc1cc(Nc2ncnc3cnc(N4CCOCC4)cc23)ccc1OC1CCN(C(=O)CC(C)(C)C)CC1
24 | 67 nM | 19 nM | 23 | – | – | – | – | COc1cc2ncnc(Nc3ccc(OC4CCN(C(=O)Nc5c(F)cccc5F)CC4)c(C)c3)c2cc1OC
25 | – | > 10000 nM | – | – | – | – | – | COCC(=O)NCC#Cc1ccc2ncnc(Nc3ccc(Oc4ccc(C(=O)Nc5ccccc5)cc4)c(C)c3)c2c1
26 | – | 96 nM | – | – | – | – | – | COc1ccc2ncnc(Nc3ccc(OC4CCN(C(=O)CC(C)(C)C)CC4)c(C)c3)c2c1
27 | 190 nM | 76 nM | > 53 | – | – | – | – | COCC(=O)NCC#Cc1ccc2ncnc(Nc3ccc(OC4CCN(C(=O)Nc5c(F)cccc5F)CC4)c(C)c3)c2c1
28 | 15 nM | 280 nM | 230 | – | – | – | – | Cc1cc(Nc2ncnc3cnc(NCCN4CCOCC4)cc23)ccc1Oc1ccc(C(=O)NCC(C)(C)C)cc1
29 | – | 140 nM | – | – | – | – | – | COCC(=O)NCC#Cc1ccc2ncnc(Nc3ccc(Oc4cccc(C(=O)Nc5ccccc5)c4)c(C)c3)c2c1
30 | 16 nM | 94 nM | 400 | – | – | – | – | COCC(=O)NCC#Cc1ccc2ncnc(Nc3ccc(OC4CCN(C(=O)CC(C)(C)C)CC4)c(C)c3)c2c1
31 | 250 nM | 46 nM | 11 | – | – | – | – | COc1ccc2ncnc(Nc3ccc(OC4CCN(C(=O)Nc5c(F)cccc5F)CC4)c(C)c3)c2c1
32 | 160 nM | 230 nM | > 64 | – | – | – | – | COCC(=O)NCC#Cc1ccc2ncnc(Nc3ccc(Oc4cccc(C(=O)NC5CCC5)c4)c(C)c3)c2c1
33 | 19 nM | 120 nM | > 500 | – | – | – | – | COCCOc1ccc2ncnc(Nc3ccc(OC4CCN(C(=O)CC(C)(C)C)CC4)c(C)c3)c2c1
34 | 33 nM | 27 nM | > 300 | – | – | – | – | COCCOc1ccc2ncnc(Nc3ccc(OC4CCN(C(=O)Nc5c(F)cccc5F)CC4)c(C)c3)c2c1
35 | 530 nM | 77 nM | > 19 | – | – | – | – | COCCOc1cc2ncnc(Nc3ccc(OC4CCN(C(=O)C5CCCC5)CC4)c(C)c3)c2cc1OCCOC
36 | 55 nM | 55 nM | 32 | – | – | – | – | Cc1cc(Nc2ncnc3ccc(OCCCN4CCOCC4)cc23)ccc1OC1CCN(C(=O)Nc2c(F)cccc2F)CC1
37 | < 10 nM | 48 nM | > 770 | – | – | – | – | Cc1cc(Nc2ncnc3cnc(N(C)C)cc23)ccc1Oc1ccc(C(=O)NCC(C)(C)C)cc1
38 | 30 nM | 18 nM | 250 | – | – | – | – | COCC(=O)NCC#Cc1ccc2ncnc(Nc3ccc(Oc4cccc(C(=O)NC(C)(C)C)c4)c(C)c3)c2c1
39 | – | > 10000 nM | – | – | – | – | – | CNC(=O)c1cccc(Oc2ccc(Nc3ncnc4ccc(C#CCNC(=O)COC)cc34)cc2C)c1
40 | – | > 10000 nM | – | – | – | – | – | COCC(=O)NCC#Cc1ccc2ncnc(Nc3ccc(OC4CCN(C(C)=O)CC4)c(C)c3)c2c1
41 | 23 nM | 140 nM | 200 | – | – | – | – | COCC(=O)NCC#Cc1ccc2ncnc(Nc3ccc(Oc4ccc(C(=O)NCC(C)(C)C)cc4)c(C)c3)c2c1
42 | – | > 10000 nM | – | – | – | – | – | CNC(=O)c1ccc(Oc2ccc(Nc3ncnc4ccc(C#CCNC(=O)COC)cc34)cc2C)cc1
43 | – | > 10000 nM | – | – | – | – | – | COCC(=O)NCC#Cc1ccc2ncnc(Nc3ccc(Oc4ccc(C(=O)N(C)C)cc4)c(C)c3)c2c1
44 | 75 nM | 210 nM | 92 | – | – | – | – | COCC(=O)NCC#Cc1ccc2ncnc(Nc3ccc(OC4CCN(C(=O)c5cccc(Cl)c5)CC4)c(C)c3)c2c1
